Results from ChEMBL document CHEMBL1145772, “Antiinflammatory, gastrosparing, and antiplatelet properties of new NO-donor esters of aspirin” (J Med Chem, 2003).

Legend:
[1] = Percent unaltered compound in human serum after 1 hr of incubation; type: ADME; conditions: read-out: Unaltered compound
In short: (§1)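 Compound is incubated in human serum at 37 °C for 1 min or 1 h. Samples are then deproteinized with acetonitrile containing 0.1% TFA and centrifuged at 9600g for 10 min. The remaining intact compound is quantified by reversed-phase HPLC on an RP-18 column at 40 °C, using a 25–80% acetonitrile/0.1% TFA gradient, with UV detection at 224 nm.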

[2] = Percent unaltered compound in human serum after 1 min of incubation; type: ADME; conditions: read-out: Unaltered compound; in short: as §1
Homo sapiens [3] = species: Homo sapiens; test: Inhibition of ADP-induced human platelet rich plasma aggregation at 50 uM concentration; type: functional
In short: (§2)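 Human platelet-rich plasma is prepared from citrated venous blood of drug-free healthy volunteers (at least 2 weeks) by spinning at 200g for 20 min. Compound is added 10 min before the agonist, either ADP or collagen at […]. Light-transmission aggregation is recorded under stirring at 1000 rpm, 37 °C, for 5 min. Inhibition is expressed relative to vehicle (<0.5% DMSO) controls. The top concentration is 50 µM. pIC50 is fitted by nonlinear regression when inhibition exceeds 50%.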

Homo sapiens [4] = species: Homo sapiens; test: Inhibition of collagen-induced human platelet rich plasma aggregation at 50 uM concentration; type: functional; in short: as §2
[5] = NO release in the presence of 1:5 molar excess of L-cysteine, value expressed as % mol/mol of NO2-
In short: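 Compound is dissolved in pH 7.4 buffered water/methanol and incubated for 1 h at 37 °C with a 1:5 molar excess of L-cysteine (5 × 10^-4 M). Griess reagent is added, and absorbance at 540 nm is read after 10 min at room temperature. Nitrite is reported as % mol/mol, mean ± SEM.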

Homo sapiens [6] = species: Homo sapiens; test: Inhibition of collagen-induced human platelet rich plasma aggregation at 50 uM concentration in presence of 40 uM HbO2; type: functional
In short: (§3)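 Aggregation of human PRP is triggered by ADP or by collagen at […], and read by light transmission (stirring, 37 °C, 5 min). Compound is given 10 min before the agonist. The NO scavenger oxyhaemoglobin or the sGC inhibitor ODQ (100 µM) is included to probe NO/sGC involvement. The value is % inhibition versus vehicle control at the top tested concentration of 50 µM.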

Homo sapiens [7] = species: Homo sapiens; test: Inhibition of ADP-induced human platelet rich plasma aggregation at 50 uM concentration in presence of 100 uM ODQ; type: functional; in short: as §3
Homo sapiens [8] = species: Homo sapiens; test: Inhibition of ADP-induced human platelet rich plasma aggregation at 50 uM concentration in presence of 40 uM HbO2; type: functional; in short: as §3
Homo sapiens [9] = species: Homo sapiens; test: Inhibition of collagen-induced human platelet rich plasma aggregation at 50 uM concentration in presence of 100 uM ODQ; type: functional; in short: as §3
Homo sapiens [10] = species: Homo sapiens; test: Inhibition of collagen-induced human platelet rich plasma aggregation; type: functional; in short: as §2

Compound | remaining at 1 h [1] [%] | remaining at 1 min [2] [%] | inhibition at 50 µM (Homo sapiens [3]) [%] | inhibition at 50 µM (Homo sapiens [4]) [%] | NO release [5] | Inhibition (Homo sapiens [6]) [%] | Inhibition (Homo sapiens [7]) [%] | Inhibition (Homo sapiens [8]) [%] | Inhibition (Homo sapiens [9]) [%] | Inhibition (Homo sapiens [10]) [%]
CC(=O)Oc1ccccc1C(=O)OCc1nonc1C#N | 0 | 0 | 14.8 | 27.9 | – | – | – | – | – | –
CCCOC(=O)c1ccccc1OC(C)=O | 0 | 0 | 18.1 | 14.4 | – | – | – | – | – | –
CC(=O)Oc1ccccc1C(=O)OCCCO[N+](=O)[O-] | 0 | 0 | 18.3 | 12.3 | 0.18 | – | – | – | – | –
CC(=O)Oc1ccccc1C(=O)OCCCOc1no[n+]([O-])c1S(=O)(=O)c1ccccc1 | 9.3 | 43.7 | – | – | 37.1 | – | – | – | – | –
CC(=O)Oc1ccccc1C(=O)OCCCOc1nonc1S(=O)(=O)c1ccccc1 | 8.1 | 47.6 | 3.3 | 14.8 | – | – | – | – | – | –
CC(=O)Oc1ccccc1C(=O)OCc1no[n+]([O-])c1C(N)=O | 0 | 0 | – | – | 3.8 | 14.4 | 22.6 | 28.6 | 18.5 | –
CC(=O)Oc1ccccc1C(=O)OCCCOc1nonc1-c1ccccc1 | 3.9 | 39.3 | 16.9 | 0.7 | – | – | – | – | – | –
CC(=O)Oc1ccccc1C(=O)OCc1no[n+]([O-])c1C | 0 | 2.5 | 17.8 | – | 0 | – | – | – | – | 18.6
CC(=O)Oc1ccccc1C(=O)OCCCOc1no[n+]([O-])c1-c1ccccc1 | 3.8 | 38.8 | – | – | 0.35 | – | – | – | – | –
CC(=O)Oc1ccccc1C(=O)OCc1nonc1C(N)=O | 0 | 0 | 7.6 | 16.7 | – | – | – | – | – | –
CC(=O)Oc1ccccc1C(=O)OCc1no[n+]([O-])c1C#N | 0 | 0 | – | – | 32.3 | – | – | – | – | –
CC(=O)Oc1ccccc1C(=O)OCc1nonc1C | 0 | 0 | 23.2 | 1.5 | – | – | – | – | – | –
